Measured values taken from ChEMBL document CHEMBL1131432, “Side chain methyl substitution in the delta-opioid receptor antagonist TIPP has an important effect on the activity profile” (J Med Chem, 1998).

Assays:
Mu-type opioid receptor = Mu-type opioid receptor (Rattus norvegicus, UniProt P33535); test: Binding affinity towards Opioid receptor mu 1 on rat forebrain membranes by [3H]sufentanil displacement.; set-up: species or system Membrane
Cavia porcellus [1] = organism: Cavia porcellus; test: In vitro agonist activity in electrically stimulated guinea pig ileum.; format: functional
Outline: (§1)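 Isolated guinea pig ileum or mouse vas deferens, electrically stimulated; the read-out is inhibition of contractions. A [Leu5]enkephalin log dose–response curve was run on each preparation and test IC50 values were normalised to it. Antagonist Ke was taken from the IC50 ratio with and without a fixed antagonist concentration; in MVD the δ-antagonism was measured against DPDPE.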

Mus musculus [2] = organism: Mus musculus; test: Inhibition of electrically evoked contractions of MVD. In MVD assay, the opioid effect was primarily mediated by delta-receptor; format: functional; outline: as §1
[3] = biological target: Kappa-type opioid receptor (Cavia porcellus, UniProt P41144); test: Binding affinity towards Opioid receptor kappa 1 on guinea pig cerebellum membranes by [3H]U-69593 displacement.; format: tissue-based, Membrane
Mus musculus [4] = organism: Mus musculus; test: Inhibition of electrically evoked contractions of MVD. In MVD assay, the opioid effect are primarily mediated by delta-receptors.; format: functional
Outline: (§2)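 Mouse vas deferens preparations, electrically stimulated, with inhibition of evoked contractions as the read-out. Each preparation got a [Leu5]enkephalin log dose-response curve as standard, and test IC50 values were normalized against it. Antagonism was tested against the agonist DPDPE. Ke came from the ratio of agonist IC50 with and without a fixed antagonist concentration.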

Mus musculus [5] = organism: Mus musculus; test: (§3) Inhibition of electrically evoked contractions of MVD in MVD assay, the opioid effect was primarily mediated by delta-receptor; format: functional; outline: as §1
Mus musculus [6] = organism: Mus musculus; test: as §3; format: functional; remark: listed apart in the source
Cavia porcellus [7] = organism: Cavia porcellus; test: In vitro opioid activity tested in bioassay based on inhibition of electrically evoked contractions of the GPI.; format: functional; outline: as §1
Mus musculus [8] = organism: Mus musculus; test: Inhibition of electrically evoked contractions of MVD. In MVD assay, the opioid effect is primarily mediated by delta-receptor; format: functional; outline: as §2
Mus musculus [9] = organism: Mus musculus; test: as §3; format: functional, organism-based; outline: as §1

Chain of Mu-type opioid receptor (P33535 whole entry): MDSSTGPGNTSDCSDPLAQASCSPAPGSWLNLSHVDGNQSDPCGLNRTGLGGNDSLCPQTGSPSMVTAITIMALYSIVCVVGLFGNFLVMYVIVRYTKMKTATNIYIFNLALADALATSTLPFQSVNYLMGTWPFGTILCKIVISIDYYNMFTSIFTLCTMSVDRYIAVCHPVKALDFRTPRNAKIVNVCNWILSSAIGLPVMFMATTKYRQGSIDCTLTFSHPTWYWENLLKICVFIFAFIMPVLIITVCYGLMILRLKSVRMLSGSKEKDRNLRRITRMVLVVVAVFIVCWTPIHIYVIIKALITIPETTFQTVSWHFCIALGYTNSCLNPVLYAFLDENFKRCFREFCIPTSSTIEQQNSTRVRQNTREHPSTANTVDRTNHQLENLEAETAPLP
Chain of Kappa-type opioid receptor (P41144 whole entry): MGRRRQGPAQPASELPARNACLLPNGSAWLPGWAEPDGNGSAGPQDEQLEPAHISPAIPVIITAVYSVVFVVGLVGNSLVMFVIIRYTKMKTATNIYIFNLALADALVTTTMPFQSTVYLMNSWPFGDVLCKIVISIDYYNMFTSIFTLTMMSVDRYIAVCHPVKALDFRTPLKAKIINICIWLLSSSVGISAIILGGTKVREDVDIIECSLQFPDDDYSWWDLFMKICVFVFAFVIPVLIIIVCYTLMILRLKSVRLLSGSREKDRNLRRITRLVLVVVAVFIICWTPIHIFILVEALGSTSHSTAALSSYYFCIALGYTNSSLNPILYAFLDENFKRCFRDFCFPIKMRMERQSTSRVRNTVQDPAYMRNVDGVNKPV

SMILES	Ki (Mu-type opioid receptor)	IC50 (Cavia porcellus [1])	Ke (Mus musculus [2])	Ki [3]	Ke (Mus musculus [4])	Ke (Mus musculus [5])	IC25 (Mus musculus [6])	IC35 (Cavia porcellus [7])	Ke (Mus musculus [8])	IC50 (Mus musculus [9])
N[C@@H](Cc1ccc(O)cc1)C(=O)N1Cc2ccccc2C[C@H]1C(=O)N[C@@H](Cc1ccccc1)C(=O)N[C@@H](Cc1ccccc1)C(=O)O	> 10000 nM	> 10000 nM	4.8 nM	> 10000 nM						
NC(=O)[C@H](Cc1ccccc1)NC(=O)[C@@H](Cc1ccccc1)NC(=O)[C@@H]1Cc2ccccc2CN1C(=O)[C@@H](N)Cc1ccc(O)cc1	658 nM	> 10000 nM	125 nM							
C[C@@H](c1ccc(O)cc1)[C@H](N)C(=O)N1Cc2ccccc2C[C@H]1C(=O)N[C@@H](Cc1ccccc1)C(=O)N[C@@H](Cc1ccccc1)C(N)=O	352 nM	> 10000 nM		> 10000 nM	102 nM					
C[C@H](c1ccc(O)cc1)[C@@H](N)C(=O)N1Cc2ccccc2C[C@H]1C(=O)N[C@@H](Cc1ccccc1)C(=O)N[C@@H](Cc1ccccc1)C(N)=O	1600 nM	> 10000 nM		1180 nM		1020 nM				
C[C@@H](c1ccccc1)[C@H](NC(=O)[C@H](Cc1ccccc1)NC(=O)[C@@H]1Cc2ccccc2CN1C(=O)[C@@H](N)Cc1ccc(O)cc1)C(N)=O	47 nM	636 nM	5.36 nM	1280 nM						
C[C@@H](c1ccccc1)[C@H](NC(=O)[C@@H]1Cc2ccccc2CN1C(=O)[C@@H](N)Cc1ccc(O)cc1)C(=O)N[C@@H](Cc1ccccc1)C(N)=O	973 nM	5520 nM	18.2 nM	3400 nM						
C[C@H](c1ccccc1)[C@@H](NC(=O)[C@@H]1Cc2ccccc2CN1C(=O)[C@@H](N)Cc1ccc(O)cc1)C(=O)N[C@@H](Cc1ccccc1)C(=O)O	> 10000 nM	> 10000 nM	0.192 nM	> 10000 nM						
C[C@H](c1ccccc1)[C@H](NC(=O)[C@@H]1Cc2ccccc2CN1C(=O)[C@@H](N)Cc1ccc(O)cc1)C(=O)N[C@@H](Cc1ccccc1)C(N)=O	149 nM	5080 nM		4320 nM		7.24 nM				
C[C@H](c1ccc(O)cc1)[C@H](N)C(=O)N1Cc2ccccc2C[C@H]1C(=O)N[C@@H](Cc1ccccc1)C(=O)N[C@@H](Cc1ccccc1)C(N)=O	284 nM	1210 nM		> 10000 nM			1030 nM			
C[C@@H](c1ccccc1)[C@@H](NC(=O)[C@H](Cc1ccccc1)NC(=O)[C@@H]1Cc2ccccc2CN1C(=O)[C@@H](N)Cc1ccc(O)cc1)C(N)=O	> 10000 nM	4510 nM		2840 nM		27.7 nM				
C[C@H](c1ccccc1)[C@@H](NC(=O)[C@H](Cc1ccccc1)NC(=O)[C@@H]1Cc2ccccc2CN1C(=O)[C@@H](N)Cc1ccc(O)cc1)C(N)=O	498 nM			766 nM		20.5 nM		1710 nM		
NC(=O)[C@H](Cc1ccccc1)NC(=O)[C@H](Cc1ccccc1)NC(=O)[C@@H]1Cc2ccccc2CN1C(=O)[C@@H](N)Cc1ccc(O)cc1	178 nM			838 nM					18 nM	
N[C@@H](Cc1ccc(O)cc1)C(=O)N1Cc2ccccc2C[C@H]1C(=O)NC(Cc1ccccc1)C(=O)N[C@@H](Cc1ccccc1)C(=O)O (single isomer, unassigned)	4000 nM									
C[C@@H](c1ccccc1)C(NC(=O)[C@@H]1Cc2ccccc2CN1C(=O)[C@@H](N)Cc1ccc(O)cc1)C(=O)N[C@@H](Cc1ccccc1)C(N)=O (single isomer, unassigned)	84 nM	127 nM		1190 nM						
C[C@H](c1ccccc1)C(NC(=O)[C@@H]1Cc2ccccc2CN1C(=O)[C@@H](N)Cc1ccc(O)cc1)C(=O)N[C@@H](Cc1ccccc1)C(N)=O (single isomer, unassigned)	> 10000 nM	> 10000 nM		442 nM		54.4 nM				
C[C@@H](c1ccc(O)cc1)C(N)C(=O)N1Cc2ccccc2C[C@H]1C(=O)N[C@@H](Cc1ccccc1)C(=O)N[C@@H](Cc1ccccc1)C(N)=O (single isomer, unassigned)	> 10000 nM	> 10000 nM		2510 nM		317 nM				
C[C@H](c1ccccc1)C(NC(=O)[C@H](Cc1ccccc1)NC(=O)[C@@H]1Cc2ccccc2CN1C(=O)[C@@H](N)Cc1ccc(O)cc1)C(N)=O (single isomer, unassigned)	2020 nM	2740 nM		253 nM		5.37 nM				
C[C@H]1c2ccccc2CN(C(=O)C(N)Cc2ccc(O)cc2)[C@H]1C(=O)N[C@@H](Cc1ccccc1)C(=O)N[C@@H](Cc1ccccc1)C(=O)O (single isomer, unassigned)	> 10000 nM	> 10000 nM	1.61 nM	> 10000 nM						
CC1c2ccccc2CN(C(=O)C(N)Cc2ccc(O)cc2)[C@@H]1C(=O)N[C@@H](Cc1ccccc1)C(=O)N[C@@H](Cc1ccccc1)C(=O)O (single isomer, unassigned)	> 10000 nM	> 10000 nM	2.09 nM	> 10000 nM						
NC(=O)[C@H](Cc1ccccc1)NC(=O)[C@H](Cc1ccccc1)NC(=O)C1Cc2ccccc2CN1C(=O)[C@@H](N)Cc1ccc(O)cc1 (single isomer, unassigned)	7.3 nM	37.1 nM								454 nM
C[C@@H]1c2ccccc2CN(C(=O)[C@@H](N)Cc2ccc(O)cc2)C1C(=O)N[C@@H](Cc1ccccc1)C(=O)N[C@@H](Cc1ccccc1)C(=O)O (single isomer, unassigned; 15)	> 10000 nM	> 10000 nM		> 10000 nM		1560 nM				
C[C@@H]1c2ccccc2CN(C(=O)[C@@H](N)Cc2ccc(O)cc2)C1C(=O)N[C@@H](Cc1ccccc1)C(=O)N[C@@H](Cc1ccccc1)C(=O)O (single isomer, unassigned; 16)	> 10000 nM	> 10000 nM		> 10000 nM		401 nM				
